IC50 and inhibition data for 28 compounds are collected here from ChEMBL document CHEMBL1130159, “Chlorogenic acid and synthetic chlorogenic acid derivatives: novel inhibitors of hepatic glucose-6-phosphate translocase” (J Med Chem, 1997).

As a reminder, the IC50 is the point on the concentration scale where inhibition reaches its midpoint. Low readings indicate greater potency, high ones weaker potency. By inhibition is commonly meant the relative decrease from the control value, in per cent. Low readings indicate a weak effect, high ones a strong effect.

SMILES strings stand for the structures. A value given as a limit tells only on which side of the number the result lay.

Test system in the first assay: not listed separately
The experiment in a line: Inhibition glucose-6-phosphate hydrolysis in highly intact microsomal preparations obtained from livers of 20-h fasted rats. The class given is functional, microsomes, Rattus norvegicus, Liver, Microsome.
Settings: not given
The method in brief: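 Male Wistar rats (160-180 g), fasted 20 h; liver microsomes by differential centrifugation, intactness usually above 97% (1 mM mannose 6-phosphate). 100 μg protein, 1 mM glucose 6-phosphate, 250 mM sucrose/50 mM HEPES pH 7.0, 10 min, 22 °C, compound 0.1-1000 μM (MeOH stock). Phosphate read at 630 nm, background-corrected; IC50 by nonlinear least-squares; at least two experiments.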
As for `O=C(/C=C/c1ccc(O)cc1)O[C@@H]1C[C@](O)(C(=O)O)C[C@@H](O)[C@H]1O`, the IC50 came to 250 µM.
Still for that read-out and setting: under `O=C(/C=C/c1ccc(O)c(O)c1)O[C@@H]1C[C@](O)(C(=O)O)C[C@@H](O)[C@H]1O` [CHLOROGENIC ACID] stands 230 µM; under `COc1cccc(CO[C@@]2(C(=O)O)C[C@@H](O)[C@@H](O)[C@H](OC(=O)/C=C/c3ccc(O)cc3)C2)c1`, 47 µM.
Still for that read-out and setting: under `O=C(O[C@@H]1C[C@](OCCCc2ccc(Cl)cc2)(C(=O)O)C[C@@H](O)[C@H]1O)C1CCCCC1` stands 8.9 µM; under `C=Cc1ccc(C(=O)O[C@@H]2C[C@](OCCCc3ccc(Cl)cc3)(C(=O)O)C[C@@H](O)[C@H]2O)cc1`, 1.3 µM.
In turn, `O=C(/C=C/c1ccc(O)cc1)O[C@@H]1C[C@](OCc2cccs2)(C(=O)O)C[C@@H](O)[C@H]1O` gave an IC50 of 110 µM.
In the case of `O=C(/C=C/c1ccc(O)cc1)O[C@@H]1C[C@](OCCCc2ccccc2)(C(=O)O)C[C@@H](O)[C@H]1O`, 31 µM corresponded to half-maximal inhibition (IC50).
Same read-out and setting: next, `O=C(/C=C/c1ccc(O)cc1)O[C@@H]1C[C@](OCCCc2ccc(Cl)cc2)(C(=O)O)C[C@@H](O)[C@H]1O`: 2.5 µM; `O=C(CCc1ccc(O)c(O)c1)O[C@@H]1C[C@](O)(C(=O)O)C[C@@H](O)[C@H]1O`: 680 µM.
Still for that read-out and setting: under `C#CCO[C@@]1(C(=O)O)C[C@@H](O)[C@@H](O)[C@H](OC(=O)/C=C/c2ccc(O)cc2)C1` stands 230 µM.
`O=C(O[C@@H]1C[C@](OCCCc2ccc(Cl)cc2)(C(=O)O)C[C@@H](O)[C@H]1O)c1snnc1-c1ccccc1` gave a 50% inhibitory concentration (IC50) of 4.5 µM.
Regarding `O=C(/C=C/c1ccc(O)cc1)O[C@@H]1C[C@](OCCCCc2ccc(Cl)cc2)(C(=O)O)C[C@@H](O)[C@H]1O`, the IC50 came out at 85 µM. Against the preceding compound, the IC50 is about 19-fold higher.
With `CC(C)CCC(=O)O[C@@H]1C[C@](OCCCc2ccc(Cl)cc2)(C(=O)O)C[C@@H](O)[C@H]1O`, 41 µM corresponded to half-maximal inhibition (IC50).
`O=C(/C=C/c1ccc(O)cc1)O[C@@H]1C[C@](OCc2ccc(-c3ccccc3)cc2)(C(=O)O)C[C@@H](O)[C@H]1O`: the IC50 is 21 µM.
On to `O=C(COc1ccccc1)O[C@@H]1C[C@](OCCCc2ccc(Cl)cc2)(C(=O)O)C[C@@H](O)[C@H]1O`, for which the IC50 was determined as 12 µM. Against the preceding compound, the IC50 is about 1.8-fold lower.
The same measure, in the same setting: next, `O=C(/C=C/c1cccnc1)O[C@@H]1C[C@](O)(C(=O)O)C[C@@H](O)[C@H]1O`: over 1000 µM.
For `O=C(/C=C/c1ccc(O)c(O)c1O)O[C@@H]1C[C@](O)(C(=O)O)C[C@@H](O)[C@H]1O`, the IC50 was 310 µM.
The same measure, in the same setting: under `O=C(/C=C/c1ccc(O)cc1)O[C@@H]1C[C@](OCc2ccccc2)(C(=O)O)C[C@@H](O)[C@H]1O` stands 190 µM.
The compound `CO[C@@]1(C(=O)O)C[C@@H](O)[C@@H](O)[C@H](OC(=O)/C=C/c2ccc(O)cc2)C1` returned an IC50 of 280 µM.
The same measure, in the same setting: next, `O=C(/C=C/c1ccsc1)O[C@@H]1C[C@](O)(C(=O)O)C[C@@H](O)[C@H]1O`: 380 µM.

For a further assay, the species on record is Rattus norvegicus. The experiment in a line: Percent inhibition against glucose-6-phosphate hydrolysis in highly intact microsomal preparations obtained from livers of 20-h fasted rats at 1 mM. It is filed as functional, microsomes. Particulars: Liver, Microsome. A digest of the protocol: (§1)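 Intact microsomes from 20-h-fasted male Wistar rat liver; 100 μg protein incubated 10 min at 22 °C with 1 mM glucose 6-phosphate in pH 7.0 sucrose/HEPES buffer, ≤1.25% methanol. Released phosphate measured colorimetrically at 630 nm after background subtraction. Percent inhibition versus vehicle control; representative of at least two independent experiments.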
With `O=C(/C=C/c1ccc(O)cc1)O[C@@H]1C[C@](O)(C(=O)O)[C@@H](O)[C@@H](O)[C@H]1O`, the inhibition stood at 30%.
`COC(=O)[C@]1(O)C[C@@H](O)[C@@H](O)[C@H](OC(=O)/C=C/c2ccc(O)c(O)c2)C1` gave an inhibition of 50%.
As for `CCO[C@@]1(C(=O)O)C[C@@H](O)[C@@H](O)[C@H](OC(=O)/C=C/c2ccc(O)cc2)C1`, the inhibition is 38%.
The compound `O=C(/C=C/c1ccc(O)cc1)N[C@@H]1CC(C(=O)O)=C[C@@H](O)[C@H]1O` returned an inhibition of 15%.
In turn, `O=C(/C=C/c1ccc(O)c(O)c1)O[C@@H]1C[C@@](O)(C(=O)O)[C@H](O)[C@@H](O)[C@H]1O` yielded an inhibition of 10%.
`O=C(/C=C/c1ccc(O)cc1)O[C@@H]1C[C@H](C(=O)O)CC[C@H]1O` registered an inhibition of 20%.

Another assay is filed under the species Rattus norvegicus. Description: Percent inhibition against glucose-6-phosphate hydrolysis in highly intact microsomal preparations obtained from livers of 20-h fasted rats at 0.25 mM. The class given is functional, microsomes. Particulars: Liver, Microsome. The method in brief: as §1
Turning to `O=C(/C=C/c1ccc(O)cc1)O[C@@H]1CC(C(=O)O)=C[C@@H](O)[C@H]1O`, the inhibition stood at 50%.

Another assay is filed under the species Rattus norvegicus. Description: Percent inhibition against glucose-6-phosphate hydrolysis in highly intact microsomal preparations obtained from livers of 20-h fasted rats at 0.23 mM. The class given is functional, microsomes. Particulars: Liver, Microsome. The method in brief:
as §1
For `O=C(/C=C/c1ccc(O)cc1)O[C@@H]1C[C@H](C(=O)O)C[C@@H](O)[C@H]1O`, the inhibition came to 50%.
